Experimental findings from ChEMBL document CHEMBL3351274, “Sensitization of tumor necrosis factor-related apoptosis-inducing ligand (TRAIL)-resistant primary prostate cancer cells by isoegomaketone from Perilla frutescens” (J Nat Prod, 2014) are described below.

Active and inactive are the calls of the source. The calls are words filed in the database; no cut-off is given here.

The nature of assay [1]: Induction of apoptosis in human RC-58T/h/SA#4 cells assessed as CHOP expression at 20 uM after 24 hrs by immunoblotting analysis relative to untreated control. It counts as functional. Summed up:
(§1)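 RC-58T/h/SA#4 cells seeded at 5 × 10^4 cells/mL and cultured 24 h, then given compound across a concentration series or at fixed dose over a time course. Lysates were quantified by BCA. 10 μg protein/lane run on 12% SDS-PAGE and transferred to nitrocellulose. Blots probed for p53, CHOP and β-actin with HRP secondary and ECL.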
A general note: A western blot detects proteins with antibodies after separation by electrophoresis.

Assay [2] is described as follows: Induction of apoptosis in human RC-58T/h/SA#4 cells assessed as DR5 expression at 20 uM after 3 hrs by immunoblotting analysis relative to untreated control. Type of assay: functional.
The nature of assay [3]: Sensitization of TRAIL-induced apoptosis in human RC-58T/h/SA#4 cells assessed as procaspase-3 activation at 20 uM after 24 hrs by immunoblotting analysis relative to untreated control. It counts as functional. The method in brief: (§2)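 Cells seeded at 5 × 10^4 cells/mL and cultured 24 h, then given 20 μM compound and/or 100 ng/mL TRAIL for 24 h. Whole-cell lysate made in Tris/NaCl/EDTA/NaF/pyrophosphate/PMSF/aprotinin buffer, 30 min on ice, protein measured by BCA. 12% SDS-PAGE at 10 μg/lane, nitrocellulose blot, primary antibodies (caspase-3, -8, -9, Bax, Bcl-2, PARP) overnight at 4 °C, HRP secondary, ECL.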

A short description of assay [4]: Induction of apoptosis in human RC-58T/h/SA#4 cells assessed as DR4 expression at 2.5 uM after 24 hrs by immunoblotting analysis relative to untreated control. Type of assay: functional.
Assay [5] is filed under the species Homo sapiens. The assay can be described thus: Induction of apoptosis in human RC-58T/h/SA#4 cells assessed as DR5 expression at 20 uM by immunoblotting analysis relative to untreated control. It counts as functional, cell-based. To be noted: TDE = time-dependent effect.
The species entered for assay [6] is Homo sapiens. The assay can be described thus: Induction of apoptosis in human RC-58T/h/SA#4 cells assessed as p53 expression at 2.5 to 40 uM by immunoblotting analysis relative to untreated control. To be noted: TDE = time-dependent effect. It counts as functional, cell-based. The method in brief: as §1
Assay [7] can be described thus: Induction of apoptosis in human RC-58T/h/SA#4 cells assessed as Bcl-2 activation at 20 uM after 24 hrs by immunoblotting analysis relative to untreated control. Type of assay: functional. Summed up: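 Cells grown in DMEM/10% FBS at 37 °C, 5% CO2, then treated 24 h with compound (20 μM) with or without TRAIL (100 ng/mL). Whole lysates were used for Bax and Bcl-2. Cytosolic and mitochondrial fractions were prepared with a mitochondria isolation kit for AIF and cytochrome c. Blotting used 10 μg protein/lane, 12% SDS-PAGE, nitrocellulose, overnight primary antibody at 4 °C and ECL detection.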

Assay [8] in a line: Induction of apoptosis in human RC-58T/h/SA#4 cells assessed as p53 expression at 2.5 uM after 24 hrs by immunoblotting analysis relative to untreated control. Type of assay: functional. Summed up: as §1
A short description of assay [9]: Induction of apoptosis in human RC-58T/h/SA#4 cells assessed as procaspase-9 activation at 20 uM after 24 hrs by immunoblotting analysis relative to untreated control. Type of assay: functional. Summed up:
as §2

Assay [10] is described as follows: Induction of apoptosis in human RC-58T/h/SA#4 cells assessed as DR5 expression at 40 uM after 24 hrs by immunoblotting analysis relative to untreated control. It counts as functional.
Assay [11] in a line: Induction of apoptosis in human RC-58T/h/SA#4 cells assessed as CHOP expression at 20 uM after 6 hrs by immunoblotting analysis relative to untreated control. Type of assay: functional. The method in brief:
as §1

For assay [12], the species on record is Homo sapiens. The assay can be described thus: Induction of apoptosis in human RC-58T/h/SA#4 cells assessed as DR5 expression after 24 hrs by immunoblotting analysis relative to untreated control. It counts as functional, cell-based.
Assay [13] can be described thus: Induction of apoptosis in human RC-58T/h/SA#4 cells assessed as DR4 expression at 20 uM after 12 hrs by immunoblotting analysis relative to untreated control. Type of assay: functional.
The nature of assay [14]: Sensitization of TRAIL-induced apoptosis in human RC-58T/h/SA#4 cells assessed as procaspase-9 activation at 20 uM after 24 hrs by immunoblotting analysis in presence of Dr5 Fc chimera relative to untreated control. Type of assay: functional. The method in brief: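 Cells pretreated 2 h with 100 ng/mL DR5 Fc chimera, then given 20 μM compound and/or 100 ng/mL TRAIL for 24 h. Total lysates immunoblotted (12% SDS-PAGE, nitrocellulose) for caspase-3, -8, -9 and PARP cleavage, with HRP secondary and ECL detection.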

A short description of assay [15]: Induction of apoptosis in human RC-58T/h/SA#4 cells assessed as p53 expression at 20 uM after 3 hrs by immunoblotting analysis relative to untreated control. Type of assay: functional. Summed up:
as §1

A short description of assay [16]: Induction of apoptosis in human RC-58T/h/SA#4 cells assessed as p53 expression at 40 uM after 24 hrs by immunoblotting analysis relative to untreated control. It counts as functional. Summed up:
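RC-58T/h/SA#4 cells (DMEM, 10% FBS, 37 °C, 5% CO2) exposed to the compound over a concentration range or time course. Lysates run on 12% SDS-PAGE at 10 μg protein/lane, transferred to nitrocellulose and blocked with BSA. Blots probed overnight at 4 °C with anti-p53, then HRP secondary antibody, ECL detection; β-actin as loading control.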

The nature of assay [17]: Induction of apoptosis in human RC-58T/h/SA#4 cells assessed as DR4 expression at 20 uM after 24 hrs by immunoblotting analysis relative to untreated control. Type of assay: functional.
Assay [18] is described as follows: Induction of apoptosis in human RC-58T/h/SA#4 cells assessed as p53 expression at 10 uM after 24 hrs by immunoblotting analysis relative to untreated control. Type of assay: functional. Summed up: as §1
Assay [19] can be described thus: Induction of ROS generation in human RC-58T/h/SA#4 cells at 20 uM after 30 mins by flow cytometry (reference value: 1.9%). It counts as functional. Background: Flow cytometry measures light scatter and fluorescence of single cells or particles in a stream.
The species entered for assay [20] is Homo sapiens. The experiment in a line: Sensitization of TRAIL-induced cytotoxicity against human RC-58T/h/SA#4 cells assessed as cell viability at 5 to 20 uM after 24 hrs by SRB assay. Type of assay: functional, cell-based. The method in brief:
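Cells seeded at 5 × 10^4 cells/mL, grown in DMEM with 10% FBS, and given the compound with or without 100 ng/mL TRAIL for 24 h at 37 °C, 5% CO2. RWPE-1 tested at 20 μM. Cells fixed in 12% TCA for 1 h at 4 °C, stained 1 h with 0.4% SRB, washed in 1% acetic acid, dye dissolved in 10 mM Tris and absorbance read. Three experiments, means ± SD.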
In general terms: The SRB assay estimates cell density from bound dye.

The species entered for assay [21] is Homo sapiens. The assay can be described thus: Induction of apoptosis in human RC-58T/h/SA#4 cells assessed as CHOP expression after 3 to 24 hrs by immunoblotting analysis relative to untreated control. It counts as functional, cell-based. The method in brief: as §1
Assay [22] in a line: Sensitization of TRAIL-induced apoptosis in human RC-58T/h/SA#4 cells assessed as procaspase-9 activation at 20 uM after 24 hrs by immunoblotting analysis relative to untreated control. It counts as functional. The method in brief:
as §2

Assay [23] is described as follows: Sensitization of TRAIL-induced apoptosis in human RC-58T/h/SA#4 cells assessed as accumulation at Sub-G1 phase at 20 uM after 24 hrs by annexin-V/propidium iodide staining-based flow cytometry in presence of pan-caspase inhibitor z-VAD-fmk (reference value: 4.8%). It counts as functional.
The nature of assay [24]: Sensitization of TRAIL-induced apoptosis in human RC-58T/h/SA#4 cells assessed as Bcl-2 activation at 20 uM after 24 hrs by immunoblotting analysis relative to untreated control. It counts as functional. The method in brief: as §2

Regarding `CC(C)/C=C/C(=O)c1ccoc1`, the Ratio in assay [1] came out at 1.8; in [2], 1.2; in [3], 0.4; in [4], 1.1; in [7], 0.7; in assay [8] it was 1.2. For the same molecule, the Ratio in [9] stood at 0.8; in [10], 1.3; in [11], 1; in [13] it was 1; in assay [14], 1.1; in assay [15], 1. Besides, the Ratio in [16] is 2.4; in assay [17] it was 1; in assay [18], 2; in assay [22], 0.5; in [24] it was 0.5. The Activity entry in assay [5] is “tde”; in assay [6], “tde”; in [12], “Dose-dependent effect”; in [19], 2.9%; in [21] it was “Dose-dependent effect”; in assay [23], 14.4%. Moreover, the result in assay [20] was Active.
